# PubChem BioAssay AID624467 (The Scripps Research Institute Molecular Screening Center, 2012)
# “And” between values parts separate entries of the source, which are not always exact repeats. Equal values may be shown once. In all, about 360,000 compounds went through this assay and about 3,600 (1%) were called active. The sample holds actives, similar compounds and a random draw of the others, so the mix is not that of the screen. Unmarked numbers belong to inactive results.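 How the source made its calls: active means activation above the mean activation of all test compounds in the run plus 3 SD (cut at about 38% in these data); inactive means the rest.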
# Molecular target: Trace amine-associated receptor 1 (Homo sapiens) (UniProt Q96RJ0)
# Assay: activators of TAAR1 calcium mobilization – Fluo-8 calcium fluorescence, CHO RD-HGA16 cells, primary screen (AID 624467)
# Conditions: CHO RD-HGA16 TAAR1, Fluo-8 calcium fluorescence; at 3 µM; active compounds read high; vehicle wells 0%, saturating PEA agonist 100%
# Procedure, shortened: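 Benchmarks: low control DMSO, high control PEA (EC100); System: CHO RD-HGA16 cells carrying human TAAR1 plus Gα16; Detection: Fluo-8 fluorescence, 5 s baseline then 140 s kinetic read; Schedule: 17-24 h plating, Fluo-8 75 min 37 °C, 30 min RT; Read-out basis: % activation from peak over basal fluorescence ratio, DMSO-to-PEA scaled.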
# Chain of Trace amine-associated receptor 1 (Homo sapiens) (Q96RJ0 whole entry, looked up): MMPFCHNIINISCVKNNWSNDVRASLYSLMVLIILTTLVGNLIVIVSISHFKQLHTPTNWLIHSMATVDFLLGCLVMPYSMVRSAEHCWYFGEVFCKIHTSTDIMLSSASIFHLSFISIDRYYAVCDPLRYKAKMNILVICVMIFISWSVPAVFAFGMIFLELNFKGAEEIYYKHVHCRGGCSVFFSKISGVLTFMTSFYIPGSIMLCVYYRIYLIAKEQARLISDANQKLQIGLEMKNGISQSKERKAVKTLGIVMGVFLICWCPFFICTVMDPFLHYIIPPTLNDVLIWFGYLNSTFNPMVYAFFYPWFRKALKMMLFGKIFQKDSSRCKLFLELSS
row,SMILES,activation
1,O=C(NN=Cc1ccco1)C(=O)Nc1ccc(Cl)c([N+](=O)[O-])c1,1.63%
2,Cc1ccnc(NC(=O)C(C)N2C(=O)c3ccccc3C2=O)c1 (stereo not drawn),2.11%
3,CC(C)[C@H](NC(=O)N1CCn2c1nc1ccccc12)C(=O)NCc1ccc2c(c1)OCO2,3.58%
4,Cc1ccsc1C(=O)NNC(=O)COc1ccc(Br)cc1,1.12%
5,CCOC(CNC(=O)C(=O)NCC(c1ccco1)N1CCN(c2ccc(OC)cc2)CC1)OCC (stereo not drawn),3.05%
6,CCc1ccc(-c2nn(-c3ccccc3C)cc2C(=O)N2CCN(C3CCS(=O)(=O)C3)CC2)cc1 (stereo not drawn),1.27%
7,O=C(CSc1nc(-c2ccco2)cc(C(F)(F)F)n1)NCc1cccs1,75.6% (active)
8,Cn1c(=O)c(=O)n(C)c2cc(S(=O)(=O)NCCN3CCN(c4ccccc4F)CC3)ccc21,-1.59%
9,CCOC(=O)Cc1csc(NC(NC(=O)OCC)(C(F)(F)F)C(F)(F)F)n1,11.4%
10,CN(C(=O)COC(=O)c1ccc(Br)o1)c1c(N)n(Cc2ccccc2)c(=O)[nH]c1=O,0.16%
11,Cc1ccccc1-c1nc(CS(=O)(=O)CC(=O)NC(C)c2ccccc2)c(C)o1 (stereo not drawn),-0.93%
12,COC(=O)C1=C(C)N(Cc2ccccc2C(F)(F)F)C(=NCc2ccc(C(F)(F)F)cc2)NC1c1ccc(F)cc1 (stereo not drawn),0.73%
13,Cc1ccc(C)n1-c1ccncc1,2.15%
14,COc1cccc(CNC(=O)c2nnn(CC(=O)Nc3cc(C)ccc3C)c2N)c1,2.69%
15,O=C(/C=C/[C@H]1O[C@@H](n2cnc3c(NC(=O)c4ccccc4)ncnc32)[C@H](O)[C@@H]1O)NCc1ccccc1,54.8% (active)
16,Cc1[nH]nc2c1C(c1ccc(Br)cc1)NC2=O (stereo not drawn),0.5%
17,Cc1ccc(OC(=O)c2cncc(Br)c2)c(C)c1,6.31%
18,CCOC(=O)c1cc2c(=O)[nH]c(C(Cl)(Cl)Cl)nc2o1,2.83%
19,COc1cccc(-c2cnc(OC(C)(C)C)nc2OC(C)(C)C)c1,47.4% (active)
20,O=[N+]([O-])c1ccccc1OCCCCN1CCCCC1,7.82%

row,SMILES,activation
1,COc1cc2c(cc1OC)CN(C(C)C(=O)Nc1cccc(S(=O)(=O)N3CCOCC3)c1)CC2 (stereo not drawn),0.59%
2,COCCN1C(=O)N(c2ccc(Cl)cc2)C(=O)C1CC(=O)Nc1cc(OC)cc(OC)c1 (stereo not drawn),18.5%
3,Cc1cc2c(nc1C)CCCN2C,0.42%
4,O=[N+]([O-])c1cc(S(=O)(=O)NCCc2ccccn2)ccc1Cl,68.6% (active)
5,NC(Cc1ccc(F)cc1)c1csc(Nc2nncc3ccccc23)n1 (stereo not drawn),35.4%
6,Cc1ccc(NC(=O)CC2C(=O)N(Cc3ccccc3)C(=S)N2NC(=O)c2cccc(F)c2)c(C)c1 (stereo not drawn),9.32%
7,COc1cc(NC(=O)c2cncc(-c3ccc(C#N)cc3)c2)cc(C(=O)Nc2cccc(C(F)(F)F)c2)c1,7.65% and 3.81%
8,Cc1nc2c(C(=O)NCc3cccs3)cnn2c(C)c1Cc1ccc(F)cc1,-1.18%
9,O=C(N[C@H](Cc1ccccc1)C(=O)N1CCCN(Cc2cccs2)CC1)[C@H]1O[C@@H](n2ccc(=O)[nH]c2=O)[C@H](O)[C@@H]1O,0.87%
10,CCc1ccc(NC(=O)N2CCc3ccccc3C2)cc1,31%
11,O=C(N/N=C/c1cc(Cl)cc([N+](=O)[O-])c1O)C(O)(c1ccccc1)c1ccccc1,42.4% (active)
12,CCc1nc2ccc(C(=O)N3CCN(c4cccc(Cl)c4)CC3)cc2nc1CC,1.12%
13,COc1ccccc1CNS(=O)(=O)c1c(C)[nH]c(C)c1C(=O)N1CCCCC1,0.59%
14,O=C(Nc1ccc(Cl)cc1)N1CCc2[nH]c3ccccc3c2C1,50.1% (active)
15,CCCC1CCC(=NNC(=S)NCCc2ccccc2)CC1 (stereo not drawn),54.9% (active)
16,CCn1nccc1C(=O)Nc1ccc(S(=O)(=O)NC23CC4CC(CC(C4)C2)C3)cc1,42.5% (active)
17,CCc1ccc(/C=N/NC(=O)c2nnn(-c3nonc3N)c2CN2CCc3ccccc32)cc1,4.17%
18,Cc1cc(OC(=O)NCCc2ccc(F)cc2)ccc1F,3.75%
19,O=C(CCCN=C1NS(=O)(=O)c2ccccc21)OCC(=O)c1ccc(F)c(F)c1,86.8% (active)
20,COc1ccc(NC(=O)C2(C)Cc3c(-c4ccc(C(N)=O)cc4)ccnc3O2)cc1 (stereo not drawn),1.37%

row,SMILES,activation
1,Cc1ccc2c(c1)NCC(C(=O)NC1CCC(C)CC1)O2 (stereo not drawn),-0.02%
2,Cc1cccc(NC(=O)C(C)N2C(=O)C3C4CC(C(Br)C4Br)C3C2=O)c1 (stereo not drawn),49.9% (active)
3,CCOC(=O)c1c(N)c(C#N)nn1-c1ccccc1C(=O)OC,1.23%
4,O=C(NCC1CCN(Cc2ccccc2Cl)CC1)Nc1cccc(Cl)c1,2.1%
5,C=CC1=CCN(S(=O)(=O)C(C)(C)C)[C@@H]1CCO,3.56%
6,CCC(C)NC(=O)c1ccc(NC(=O)CC2SC(N3CCCCC3)=NC2=O)cc1 (stereo not drawn),1.77%
7,Cc1cc2cc3c(N)[nH]nc3nc2cc1C,2.1%
8,OC[C@H]1O[C@@H](c2nc(-c3nc(-c4ccc(F)cc4)no3)cs2)[C@H](O)[C@@H](O)[C@H]1O,0.88%
9,Cc1ccc(N2C(=O)CC(NCc3ccc4c(c3)OCO4)C2=O)cc1Cl (stereo not drawn),1.12%
10,COc1ccccc1Cc1c(-c2ccc(Cl)cc2)nc2c3ccccc3ccn12,0.7%
11,CN[C@H]1C[C@H]2c3[nH]c4c(-c5ccccc5)cccc4c3CCN2C(=O)[C@H]1[C@H](C)O,4.95%
12,COC(=O)C1=C(C)N(Cc2ccccc2C(F)(F)F)C(=NCc2ccc(OC)cc2)NC1c1cccc(C(F)(F)F)c1 (stereo not drawn),9.5%
13,CC(C)c1c(C(=O)N/N=C/c2ccccc2C(=O)O)nnn1-c1nonc1N,2.66%
14,CC(C)(C)c1ccc(S(=O)(=O)NCC2CCN(C(=O)C(=O)c3cc4ccccc4o3)CC2)cc1,-0.02%
15,COc1ccc(C(=O)NC(=O)CSc2nnc(-c3ccco3)n2-c2ccccc2)cc1,1.34%
16,Cn1cnc2c1c(=O)n(Cc1c(Cl)cccc1Cl)c(=O)n2C,1.55%
17,CC1CCc2sc3nc(N4CCN(CCO)CC4)n4ncnc4c3c2C1 (stereo not drawn),13.3%
18,Nc1c(C(=O)c2cccs2)sc2nsc(SCCN3CCCCC3)c12,95.1% (active)
